Source: ChEMBL document CHEMBL1126727, “Synthesis and anticonvulsant activity of enaminones. 2. Further structure-activity correlations” (J Med Chem, 1993)

What was measured:
Rattus norvegicus [1] = assay: Anticonvulsant activity reported as duration in amygdala kindled rats at 350 mg/kg (after discharge); assay type: functional
Rattus norvegicus [2] = assay: Intraperitoneal (ip) toxicity tested in rats is the number of animals displaying neurotoxicity / number of animals tested (8) after 0.25 hr at 100 mg / kg; assay type: organism-based; design: dose 100 mg / kg; conditions: in vivo
Outline: (§1)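 Special ip screen run by the ADD Program in male Sprague-Dawley rats. Test drug was given ip at 100 mg/kg as a solution or suspension in 0.5% methylcellulose. Neurotoxicity was scored at 0.25, 0.5, 1, 2, 4, 6, 8 and 24 h after dosing. Each result is reported as number of rats showing neurotoxicity over number tested.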

Rattus norvegicus [3] = assay: Intraperitoneal (ip) toxicity tested in rats is the number of animals displaying neurotoxicity / number of animals tested (8) after 24 hr at 100 mg / kg (Two testing animals died); assay type: organism-based; design: dose 100 mg / kg; conditions: in vivo; outline: as §1
Rattus norvegicus [4] = assay: Intraperitoneal (ip) toxicity tested in rats is the number of animals displaying neurotoxicity / number of animals tested (8) after 1 hr at 100 mg / kg; assay type: organism-based; design: dose 100 mg / kg; conditions: in vivo; outline: as §1
Rattus norvegicus [5] = assay: Anticonvulsant activity reported as cortex latency in amygdala kindled rats at 350 mg/kg (after discharge); assay type: functional
Rattus norvegicus [6] = assay: Anticonvulsant activity tested at seizure stage in amygdala kindled rats at 350 mg/kg; assay type: functional
Rattus norvegicus [7] = assay: Anticonvulsant activity reported as amygdala duration in amygdala kindled rats at 350 mg/kg (after discharge); assay type: functional
Rattus norvegicus [8] = assay: Intraperitoneal (ip) toxicity tested in rats is the number of animals displaying neurotoxicity / number of animals tested (8) after 4 h at 100 mg / kg; assay type: organism-based; design: dose 100 mg / kg; conditions: in vivo; outline: as §1
Rattus norvegicus [9] = assay: Intraperitoneal (ip) toxicity tested in rats is the number of animals displaying neurotoxicity / number of animals tested (8) after 2 h at 100 mg / kg; assay type: organism-based; design: dose 100 mg / kg; conditions: in vivo; outline: as §1
Rattus norvegicus [10] = assay: Intraperitoneal (ip) toxicity tested in rats is the number of animals displaying neurotoxicity / number of animals tested (8) after 8 hr at 100 mg / kg; assay type: organism-based; design: dose 100 mg / kg; conditions: in vivo; outline: as §1
Rattus norvegicus [11] = assay: Intraperitoneal (ip) toxicity tested in rats is the number of animals displaying neurotoxicity / number of animals tested (8) after 0.50 h at 100 mg / kg; assay type: organism-based; design: dose 100 mg / kg; conditions: in vivo, 0.5 h; outline: as §1
Rattus norvegicus [12] = assay: Anticonvulsant activity reported as latency in amygdala kindled rats at 350 mg/kg (Forelimb clonus); assay type: functional
Rattus norvegicus [13] = assay: Anticonvulsant activity reported as duration in amygdala kindled rats at 350 mg/kg (Forelimb clonus); assay type: functional
Rattus norvegicus [14] = assay: Anticonvulsant activity reported as duration in amygdala kindled rats at 350 mg/kg (Behavioral seizure); assay type: functional
Rattus norvegicus [15] = assay: Intraperitoneal (ip) toxicity tested in rats is the number of animals displaying neurotoxicity / number of animals tested (8) after 6 hr at 100 mg / kg; assay type: organism-based; design: dose 100 mg / kg; conditions: in vivo; outline: as §1
Rattus norvegicus [16] = assay: Anticonvulsant activity reported as latency in amygdala kindled rats at 350 mg/kg (Behavioral seizure); assay type: functional
Rattus norvegicus [17] = assay: Anticonvulsant activity reported as duration in amygdala kindled rats at 500 mg/kg (after discharge); assay type: functional
Rattus norvegicus [18] = assay: Anticonvulsant activity reported as amygdala duration in amygdala kindled rats at 500 mg/kg (after discharge); assay type: functional
Rattus norvegicus [19] = assay: Anticonvulsant activity reported as latency in amygdala kindled rats at 500 mg/kg (Behavioral seizure); assay type: functional
Rattus norvegicus [20] = assay: Anticonvulsant activity reported as duration in amygdala kindled rats at 500 mg/kg (Forelimb clonus); assay type: functional
Rattus norvegicus [21] = assay: Anticonvulsant activity reported as duration in amygdala kindled rats at 500 mg/kg (Behavioral seizure); assay type: functional
Rattus norvegicus [22] = assay: Anticonvulsant activity tested at seizure stage in amygdala kindled rats at 500 mg/kg; assay type: functional
Rattus norvegicus [23] = assay: Anticonvulsant activity reported as latency in amygdala kindled rats at 500 mg/kg (Forelimb clonus); assay type: functional
Rattus norvegicus [24] = assay: Anticonvulsant activity reported as cortex latency in amygdala kindled rats at 500 mg/kg (after discharge); assay type: functional
Rattus norvegicus [25] = organism: Rattus norvegicus; assay: Number of animals protected from electroshock seizure / number of animals tested (8) after 0.25 hour at 3.6 mg / kg in maximal electroshock seizures (MES); assay type: functional
Outline: (§2)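 For the intraperitoneal rat screen, compound was given as a solution or a suspension in 0.5% methylcellulose. Protection against maximal electroshock seizures was tested at 0.25 h or 0.50 h after dosing, in 8 animals per dose. Results are expressed as animals protected over animals tested, and ED50 in mg/kg ip, with a range, was derived from these counts.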

Rattus norvegicus [26] = organism: Rattus norvegicus; assay: (§3) Protective index (TD50 / MES ED50); assay type: functional
Rattus norvegicus [27] = organism: Rattus norvegicus; assay: Number of animals exhibiting neurotoxicity / number of animals tested (8) after 2.0 hr at 220 mg / kg; assay type: functional
Outline: (§4)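 Rats were dosed intraperitoneally, with compound given as a solution or a suspension in 0.5% methylcellulose. Neurotoxicity was scored 2.0 h after dosing in 8 animals per dose level (110–440 mg/kg). TD50 in mg/kg ip was derived from the dose–response, with a range given in parentheses.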

Rattus norvegicus [28] = organism: Rattus norvegicus; assay: Number of animals exhibiting neurotoxicity / number of animals tested (8) after 2.0 hr at 180 mg / kg; assay type: functional; outline: as §4
Rattus norvegicus [29] = organism: Rattus norvegicus; assay: Number of animals exhibiting neurotoxicity / number of animals tested (8) after 2.0 hr at 110 mg / kg; assay type: functional; outline: as §4
Rattus norvegicus [30] = organism: Rattus norvegicus; assay: Number of animals exhibiting neurotoxicity / number of animals tested (8) after 2.0 hr at 440 mg / kg; assay type: functional; outline: as §4
Rattus norvegicus [31] = organism: Rattus norvegicus; assay: Number of animals protected from electroshock seizure / number of animals tested (8) after 0.25 hour at 7.0 mg / kg in maximal electroshock seizures (MES); assay type: functional; outline: as §2
[32] = Toxic dose was determined after intraperitoneal administration; assay type: toxicity, organism-based; conditions: rat, in vivo, ip; outline: as §4
Rattus norvegicus [33] = organism: Rattus norvegicus; assay: Number of animals protected from electroshock seizure / number of animals tested (8) after 0.25 hour at 4.5 mg / kg in maximal electroshock seizures (MES); assay type: functional; outline: as §2
Rattus norvegicus [34] = organism: Rattus norvegicus; assay: Number of animals protected from electroshock seizure / number of animals tested (8) after 0.25 hour at 1.2 mg / kg in maximal electroshock seizures (MES); assay type: functional; outline: as §2
Rattus norvegicus [35] = assay: Toxicity observed in rats at >500 mg/kg po; conditions: in vivo
Rattus norvegicus [36] = assay: Intraperitoneal (ip) toxicity tested in rats is the number of animals displaying neurotoxicity / number of animals tested (8) after 24 hr at 100 mg / kg; assay type: organism-based; design: dose 100 mg / kg; conditions: in vivo; outline: as §1
[37] = Protective index expressed as TD50 / ED50; No toxicity; assay type: functional
Mus musculus [38] = assay: Effective dose administered intraperitoneally in mice at 15 minutes in maximal-electroshock (MES) test; conditions: ip, 0.25 h
[39] = as §3; assay type: functional
Rattus norvegicus [40] = organism: Rattus norvegicus; assay: Number of animals protected from electroshock seizure / number of animals tested (8) after 0.50 hour at 4.0 mg / kg in maximal electroshock seizures (MES); assay type: functional; outline: as §2
Rattus norvegicus [41] = organism: Rattus norvegicus; assay: Number of animals exhibiting neurotoxicity / number of animals tested (2) after 0.25-24 hr at 32 mg / kg
Rattus norvegicus [42] = organism: Rattus norvegicus; assay: Number of animals exhibiting neurotoxicity / number of animals tested (2) after 0.25-24 hr at 8 mg / kg
Rattus norvegicus [43] = organism: Rattus norvegicus; assay: Number of animals exhibiting neurotoxicity / number of animals tested (2) after 0.25-24 hr at 16 mg / kg
Rattus norvegicus [44] = organism: Rattus norvegicus; assay: Number of animals protected from electroshock seizure / number of animals tested (8) after 0.50 hour at 3.0 mg / kg in maximal electroshock seizures (MES); assay type: functional; outline: as §2
Rattus norvegicus [45] = organism: Rattus norvegicus; assay: Number of animals protected from electroshock seizure / number of animals tested (8) after 0.50 hour at 1.0 mg / kg in maximal electroshock seizures (MES); assay type: functional; outline: as §2
Rattus norvegicus [46] = organism: Rattus norvegicus; assay: Number of animals exhibiting neurotoxicity / number of animals tested (2) after 0.25-24 h at 64 mg / kg
Rattus norvegicus [47] = organism: Rattus norvegicus; assay: Number of animals protected from electroshock seizure / number of animals tested (8) after 0.50 hour at 3.5 mg / kg in maximal electroshock seizures (MES); assay type: functional; outline: as §2
Rattus norvegicus [48] = organism: Rattus norvegicus; assay: Number of animals protected from electroshock seizure / number of animals tested (8) after 0.50 hour at 2.0 mg / kg in maximal electroshock seizures (MES); assay type: functional; outline: as §2
[49] = Protective index expressed as TD50 / ED50; assay type: functional
Mus musculus [50] = assay: Toxicity observed in mice at >750 mg/kg ip; No Toxicity; conditions: in vivo

With `COC(=O)C1C(=O)C=C(Nc2ccc(Cl)cc2)CC1C` (stereo not given) the Duration (Rattus norvegicus [1]) was 79.6 s, the Toxicity (Rattus norvegicus [2]) was 0 and the Toxicity (Rattus norvegicus [3]) was 2. It also gave a Toxicity (Rattus norvegicus [4]) of 6, a Latency (Rattus norvegicus [5]) of 2.7 s and a Seizure stage (Rattus norvegicus [6]) of 5. The Duration (Rattus norvegicus [7]) was 79.8 s, the Toxicity (Rattus norvegicus [8]) was 2 and the Toxicity (Rattus norvegicus [9]) was 7. The Toxicity (Rattus norvegicus [10]) was 0, the Toxicity (Rattus norvegicus [11]) was 3 and the Latency (Rattus norvegicus [12]) was 9.2 s. For the same compound, the Duration (Rattus norvegicus [13]) was 45.3 s, the Duration (Rattus norvegicus [14]) was 82.3 s and the Toxicity (Rattus norvegicus [15]) was 1. For the same compound, the Latency (Rattus norvegicus [16]) was 2.1 s.
`COC(=O)C1C(=O)C=C(NCc2ccccc2)CC1C` (stereo not given) showed a Duration (Rattus norvegicus [17]) of 78.9 s, a Duration (Rattus norvegicus [18]) of 73.9 s and a Latency (Rattus norvegicus [19]) of 2.1 s. It also gave a Duration (Rattus norvegicus [20]) of 44.2 s, a Duration (Rattus norvegicus [21]) of 79.5 s and a Seizure stage (Rattus norvegicus [22]) of 5. For the same compound, the Latency (Rattus norvegicus [23]) was 9.3 s and the Latency (Rattus norvegicus [24]) was 2.8 s.
In the case of `COC(=O)C1C(=O)C=C(Nc2ccc(Br)cc2)CC1C` (stereo not given), the No. of animals (Rattus norvegicus [25]) is reported as 5, the PI (Rattus norvegicus [26]) is reported as 67.4 and the No. of animals (Rattus norvegicus [27]) is reported as 4. It also gave a No. of animals (Rattus norvegicus [28]) of 2, a No. of animals (Rattus norvegicus [29]) of 0 and a No. of animals (Rattus norvegicus [30]) of 6. The No. of animals (Rattus norvegicus [31]) was 7, the TD50 [32] was 270 mg/kg and the No. of animals (Rattus norvegicus [33]) was 3. It also gave a No. of animals (Rattus norvegicus [34]) of 0.
For `CC1(C)CC(O)=C/C(=N\c2ccccc2)C1`, the Toxicity (Rattus norvegicus [2]) was 5, the Toxicity (Rattus norvegicus [4]) was 6 and the Toxicity (Rattus norvegicus [35]) was “Toxicity observed in mice at >500 mg/kg po”. For the same compound, the Toxicity (Rattus norvegicus [36]) was 0, the Toxicity (Rattus norvegicus [8]) was 3 and the Toxicity (Rattus norvegicus [9]) was 6. For the same compound, the PI [37] was greater than 13.7, the ED50 (Mus musculus [38]) was 36.4 mg/kg and the Toxicity (Rattus norvegicus [11]) was 7. For the same compound, the Toxicity (Rattus norvegicus [15]) was 3.
With `COC(=O)C1C(=O)C=C(Nc2ccc(C(F)(F)F)cc2)CC1C` (stereo not given) the PI [39] was greater than 21.7, the No. of animals (Rattus norvegicus [40]) was 7 and the No. of animals (Rattus norvegicus [41]) was 0. For the same compound, the No. of animals (Rattus norvegicus [42]) was 0, the No. of animals (Rattus norvegicus [43]) was 0 and the No. of animals (Rattus norvegicus [44]) was 3. For the same compound, the No. of animals (Rattus norvegicus [45]) was 0, the No. of animals (Rattus norvegicus [46]) was 0 and the No. of animals (Rattus norvegicus [47]) was 4. The No. of animals (Rattus norvegicus [48]) was 3 and the TD50 [32] was greater than 64 mg/kg.
In the case of `CCc1ccc(NC2=CC(=O)C(C(=O)OC)C(C)C2)cc1` (stereo not given), the PI [49] is reported as greater than 6.6, the Toxicity (Rattus norvegicus [2]) is reported as 1 and the Toxicity (Rattus norvegicus [4]) is reported as 0. The Toxicity (Rattus norvegicus [36]) was 0, the Toxicity (Rattus norvegicus [8]) was 0 and the Toxicity (Rattus norvegicus [9]) was 0. For the same compound, the ED50 (Mus musculus [38]) was 114 mg/kg, the Toxicity (Rattus norvegicus [11]) was 5 and the Toxicity (Rattus norvegicus [15]) was 0. For the same compound, the Toxicity (Mus musculus [50]) was “No Toxicity”.
